{"source": "ChEMBL document CHEMBL2203081", "about": "(Bioorg Med Chem Lett, 2012)", "key": {"[1]": {"target": "Casein kinase I isoform gamma-1 (Homo sapiens) (UniProt Q9HCP0)", "experiment": "Inhibition of CSNK1G1 assessed as residual activity at 10 uM relative to control", "outline": "(§1)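 Competition kinase-binding assay (KINOMEscan) across a non-redundant panel of 329 kinases beyond the radiometric panel; residual binding expressed relative to control.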"}, "[2]": {"target": "Casein kinase I isoform alpha (Homo sapiens) (UniProt P48729)", "experiment": "Inhibition of CSNK1A1 assessed as residual activity at 10 uM relative to control", "outline": "as §1"}, "[3]": {"target": "MAP kinase-activated protein kinase 5 (Homo sapiens) (UniProt Q8IW41)", "sequence (Q8IW41 whole entry)": "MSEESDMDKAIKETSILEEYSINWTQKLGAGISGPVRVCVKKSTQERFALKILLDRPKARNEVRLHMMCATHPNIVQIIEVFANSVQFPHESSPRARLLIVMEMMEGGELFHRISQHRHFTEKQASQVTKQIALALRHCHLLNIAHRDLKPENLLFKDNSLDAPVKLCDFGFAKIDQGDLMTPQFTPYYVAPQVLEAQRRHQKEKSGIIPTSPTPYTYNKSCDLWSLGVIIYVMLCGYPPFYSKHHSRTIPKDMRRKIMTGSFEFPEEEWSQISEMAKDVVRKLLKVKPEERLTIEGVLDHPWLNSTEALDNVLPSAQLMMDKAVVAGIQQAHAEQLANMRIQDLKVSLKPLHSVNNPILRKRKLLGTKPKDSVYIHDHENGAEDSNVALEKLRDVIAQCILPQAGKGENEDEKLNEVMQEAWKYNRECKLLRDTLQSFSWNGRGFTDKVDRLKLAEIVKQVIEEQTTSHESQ", "experiment": "Inhibition of PRAK assessed as residual activity at 1 uM"}, "[4]": {"target": "Serine/threonine-protein kinase 35 (Homo sapiens) (UniProt Q8TDR2)", "experiment": "Inhibition of STK35 assessed as residual activity at 10 uM relative to control"}, "[5]": {"target": "Mitogen-activated protein kinase 9 (Homo sapiens) (UniProt P45984)", "sequence (P45984 whole entry, looked up)": "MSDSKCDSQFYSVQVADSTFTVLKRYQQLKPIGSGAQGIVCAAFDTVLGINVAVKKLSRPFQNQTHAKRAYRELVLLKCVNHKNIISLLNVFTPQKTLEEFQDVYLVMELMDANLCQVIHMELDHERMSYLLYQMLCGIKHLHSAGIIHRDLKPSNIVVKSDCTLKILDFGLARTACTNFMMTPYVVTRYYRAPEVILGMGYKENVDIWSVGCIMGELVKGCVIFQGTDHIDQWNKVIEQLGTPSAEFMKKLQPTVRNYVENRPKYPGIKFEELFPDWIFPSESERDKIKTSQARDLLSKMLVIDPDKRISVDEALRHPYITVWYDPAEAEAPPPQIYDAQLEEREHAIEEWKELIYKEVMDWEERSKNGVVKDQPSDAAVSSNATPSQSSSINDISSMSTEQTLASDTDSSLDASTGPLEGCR", "experiment": "Inhibition of JNK2 assessed as residual activity at 1 uM", "outline": "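Radioactivity-based enzymatic activity assay of the named kinase, run as part of a 131-kinase specificity panel at the National Centre for Protein Kinase Profiling (Dundee). Residual activity was read at the stated single inhibitor concentration.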"}, "[6]": {"tested_on": "Mast/stem cell growth factor receptor Kit (Homo sapiens), P10721 [V559D,T670I]", "sequence (P10721 whole entry V559D/T670I)": "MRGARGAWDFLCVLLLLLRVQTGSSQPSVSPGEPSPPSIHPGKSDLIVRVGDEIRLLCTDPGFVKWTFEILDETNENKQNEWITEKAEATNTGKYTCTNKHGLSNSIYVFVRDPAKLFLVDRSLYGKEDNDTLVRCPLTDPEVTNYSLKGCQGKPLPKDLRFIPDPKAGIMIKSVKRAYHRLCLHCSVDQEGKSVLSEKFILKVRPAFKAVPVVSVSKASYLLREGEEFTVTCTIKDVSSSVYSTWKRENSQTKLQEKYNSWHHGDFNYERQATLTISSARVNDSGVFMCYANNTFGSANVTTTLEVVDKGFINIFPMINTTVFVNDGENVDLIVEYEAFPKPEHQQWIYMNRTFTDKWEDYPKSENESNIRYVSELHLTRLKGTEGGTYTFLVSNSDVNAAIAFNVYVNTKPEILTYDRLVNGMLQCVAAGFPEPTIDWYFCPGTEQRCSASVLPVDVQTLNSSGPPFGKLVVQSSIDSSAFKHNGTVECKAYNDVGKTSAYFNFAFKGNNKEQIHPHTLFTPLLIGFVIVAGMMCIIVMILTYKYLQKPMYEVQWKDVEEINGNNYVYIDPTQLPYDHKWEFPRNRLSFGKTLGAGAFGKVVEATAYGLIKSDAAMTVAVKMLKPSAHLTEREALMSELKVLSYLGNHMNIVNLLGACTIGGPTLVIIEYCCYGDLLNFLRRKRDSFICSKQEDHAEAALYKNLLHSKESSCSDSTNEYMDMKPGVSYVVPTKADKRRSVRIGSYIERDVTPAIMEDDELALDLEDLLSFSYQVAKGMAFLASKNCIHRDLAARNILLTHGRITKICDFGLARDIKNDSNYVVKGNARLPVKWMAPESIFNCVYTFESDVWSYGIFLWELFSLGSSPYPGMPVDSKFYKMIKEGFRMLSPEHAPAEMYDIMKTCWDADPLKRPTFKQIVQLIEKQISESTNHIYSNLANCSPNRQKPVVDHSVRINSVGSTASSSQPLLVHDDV", "experiment": "Inhibition of KIT V559D,T670I mutant assessed as residual activity at 10 uM relative to control"}, "[7]": {"target": "Tyrosine-protein kinase BTK (Homo sapiens) (UniProt Q06187)", "experiment": "Inhibition of BTK assessed as residual activity at 10 uM relative to control"}, "[8]": {"target": "Ribosomal protein S6 kinase alpha-5 (Homo sapiens) (UniProt O75582)", "experiment": "Inhibition of RPS6KA5 N-terminal domain 1 assessed as residual activity at 10 uM relative to control"}, "[9]": {"target": "Bone morphogenetic protein receptor type-1A (Homo sapiens) (UniProt P36894)", "experiment": "Inhibition of BMPR1A assessed as residual activity at 10 uM relative to control"}, "[10]": {"target": "Serine/threonine-protein kinase D2 (Homo sapiens) (UniProt Q9BZL6)", "sequence (Q9BZL6 whole entry)": "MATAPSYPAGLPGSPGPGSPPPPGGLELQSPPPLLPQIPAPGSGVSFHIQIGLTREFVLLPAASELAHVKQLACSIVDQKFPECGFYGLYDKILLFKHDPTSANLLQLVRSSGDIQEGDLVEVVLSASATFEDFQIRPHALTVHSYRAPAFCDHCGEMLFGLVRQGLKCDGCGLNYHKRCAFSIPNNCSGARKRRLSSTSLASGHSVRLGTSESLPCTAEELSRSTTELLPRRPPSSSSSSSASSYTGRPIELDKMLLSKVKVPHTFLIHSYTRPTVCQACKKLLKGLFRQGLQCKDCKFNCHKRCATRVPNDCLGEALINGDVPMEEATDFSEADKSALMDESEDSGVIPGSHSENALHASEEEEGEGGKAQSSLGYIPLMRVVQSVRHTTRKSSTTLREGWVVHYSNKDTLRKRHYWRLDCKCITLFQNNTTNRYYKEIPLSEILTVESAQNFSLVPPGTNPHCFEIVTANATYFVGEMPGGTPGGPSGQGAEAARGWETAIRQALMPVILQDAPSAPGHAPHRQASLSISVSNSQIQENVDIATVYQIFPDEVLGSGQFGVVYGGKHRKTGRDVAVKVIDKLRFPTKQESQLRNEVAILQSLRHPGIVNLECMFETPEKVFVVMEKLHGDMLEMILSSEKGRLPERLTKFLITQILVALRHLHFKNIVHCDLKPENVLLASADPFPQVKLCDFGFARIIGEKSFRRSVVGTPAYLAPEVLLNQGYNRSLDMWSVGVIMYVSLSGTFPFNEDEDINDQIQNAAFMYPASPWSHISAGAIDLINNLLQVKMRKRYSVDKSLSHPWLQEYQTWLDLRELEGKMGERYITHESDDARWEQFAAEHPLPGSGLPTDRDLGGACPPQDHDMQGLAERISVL", "experiment": "Inhibition of PRKD2 assessed as residual activity at 10 uM relative to control"}, "[11]": {"target": "T1, Serine/threonine-protein kinase D1 (Homo sapiens) (UniProt Q15139)", "T1 sequence (whole entry)": "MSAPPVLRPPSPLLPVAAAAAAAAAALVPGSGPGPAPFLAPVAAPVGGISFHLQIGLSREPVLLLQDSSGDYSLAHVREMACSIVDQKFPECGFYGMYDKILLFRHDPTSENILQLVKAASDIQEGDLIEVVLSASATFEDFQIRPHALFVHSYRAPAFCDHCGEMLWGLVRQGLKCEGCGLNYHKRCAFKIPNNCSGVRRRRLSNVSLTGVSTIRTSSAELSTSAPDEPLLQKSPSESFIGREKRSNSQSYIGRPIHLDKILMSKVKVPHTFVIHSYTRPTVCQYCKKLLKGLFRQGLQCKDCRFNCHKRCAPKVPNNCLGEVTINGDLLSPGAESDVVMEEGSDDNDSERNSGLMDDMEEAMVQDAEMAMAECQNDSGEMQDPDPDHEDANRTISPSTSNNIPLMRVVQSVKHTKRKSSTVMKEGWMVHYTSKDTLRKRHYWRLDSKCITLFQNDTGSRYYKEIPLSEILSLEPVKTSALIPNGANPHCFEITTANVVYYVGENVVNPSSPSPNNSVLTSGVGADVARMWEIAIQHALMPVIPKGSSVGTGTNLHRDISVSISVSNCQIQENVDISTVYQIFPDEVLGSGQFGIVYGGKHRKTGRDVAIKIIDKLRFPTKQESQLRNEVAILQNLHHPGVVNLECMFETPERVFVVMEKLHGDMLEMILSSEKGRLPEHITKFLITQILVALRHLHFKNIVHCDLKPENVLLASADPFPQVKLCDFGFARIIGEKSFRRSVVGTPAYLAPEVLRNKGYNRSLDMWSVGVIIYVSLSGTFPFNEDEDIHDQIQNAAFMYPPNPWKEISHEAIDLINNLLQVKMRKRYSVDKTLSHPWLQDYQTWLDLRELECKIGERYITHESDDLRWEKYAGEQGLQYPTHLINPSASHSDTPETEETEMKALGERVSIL", "experiment": "Inhibition of PRKD1 assessed as residual activity at 10 uM relative to control"}, "[12]": {"target": "Serine/threonine-protein kinase PLK2 (Homo sapiens) (UniProt Q9NYY3)", "experiment": "Inhibition of PLK2 assessed as residual activity at 10 uM relative to control"}, "[13]": {"tested_on": "Tyrosine-protein kinase ABL1 (Homo sapiens), P00519 [E255K]", "experiment": "Inhibition of phosphorylated ABL1 E255K mutant assessed as residual activity at 10 uM relative to control"}, "[14]": {"tested_on": "Mus musculus", "experiment": "Inhibition of LRRK2 in mouse assessed as inhibition of Ser935 autophosphorylation in brain at 100 mg/kg, ip by immunoblot method", "assay_type": "functional, organism-based", "set-up": "dose 100 mg/kg"}, "[15]": {"target": "Dual specificity tyrosine-phosphorylation-regulated kinase 3 (Homo sapiens) (UniProt O43781)", "experiment": "Inhibition of DYRK3 assessed as residual activity at 1 uM", "outline": "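Standard radioactivity-based enzymatic kinase assays on a 131-kinase panel run by the Dundee profiling service; residual kinase activity recorded.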"}, "[16]": {"target": "Casein kinase I isoform delta (Homo sapiens) (UniProt P48730)", "sequence (P48730 whole entry, looked up, canonical isoform)": "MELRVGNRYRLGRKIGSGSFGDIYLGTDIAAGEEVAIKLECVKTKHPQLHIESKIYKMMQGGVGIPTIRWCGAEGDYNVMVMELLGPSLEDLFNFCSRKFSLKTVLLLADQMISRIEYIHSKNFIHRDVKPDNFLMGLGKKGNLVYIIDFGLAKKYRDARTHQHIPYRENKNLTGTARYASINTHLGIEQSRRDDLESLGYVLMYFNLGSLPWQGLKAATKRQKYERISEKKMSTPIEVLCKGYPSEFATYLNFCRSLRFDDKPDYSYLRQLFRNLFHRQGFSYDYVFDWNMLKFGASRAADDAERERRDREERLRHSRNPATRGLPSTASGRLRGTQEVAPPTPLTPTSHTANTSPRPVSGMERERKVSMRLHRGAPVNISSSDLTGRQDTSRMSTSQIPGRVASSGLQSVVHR", "experiment": "Inhibition of CK1d assessed as residual activity at 1 uM", "outline": "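Radioactivity-based enzymatic assay against a panel of 131 kinases (Dundee profiling). Activity remaining was measured with compound present at the stated concentration.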"}, "[17]": {"target": "Serine/threonine-protein kinase WNK1 (Homo sapiens) (UniProt Q9H4A3)", "experiment": "Inhibition of WNK1 assessed as residual activity at 10 uM"}, "[18]": {"target": "Receptor tyrosine-protein kinase erbB-2 (Homo sapiens) (UniProt P04626)", "experiment": "Inhibition of ERBB2 assessed as residual activity at 10 uM relative to control", "outline": "as §1"}, "[19]": {"tested_on": "Mus musculus", "experiment": "Oral bioavailability in Swiss albino mouse at 10 mg/kg", "assay_type": "ADME, organism-based", "conditions": "in vivo"}, "[20]": {"target": "Ribosomal protein S6 kinase alpha-1 (Homo sapiens) (UniProt Q15418)", "experiment": "Inhibition of RSK1 assessed as residual activity at 1 uM"}, "[21]": {"target": "Myosin light chain kinase family member 4 (Homo sapiens) (UniProt Q86YV6)", "experiment": "Inhibition of MYLK4 assessed as residual activity at 10 uM relative to control"}, "[22]": {"target": "Myosin light chain kinase, smooth muscle (Homo sapiens) (UniProt Q15746)", "sequence (Q15746 whole entry)": "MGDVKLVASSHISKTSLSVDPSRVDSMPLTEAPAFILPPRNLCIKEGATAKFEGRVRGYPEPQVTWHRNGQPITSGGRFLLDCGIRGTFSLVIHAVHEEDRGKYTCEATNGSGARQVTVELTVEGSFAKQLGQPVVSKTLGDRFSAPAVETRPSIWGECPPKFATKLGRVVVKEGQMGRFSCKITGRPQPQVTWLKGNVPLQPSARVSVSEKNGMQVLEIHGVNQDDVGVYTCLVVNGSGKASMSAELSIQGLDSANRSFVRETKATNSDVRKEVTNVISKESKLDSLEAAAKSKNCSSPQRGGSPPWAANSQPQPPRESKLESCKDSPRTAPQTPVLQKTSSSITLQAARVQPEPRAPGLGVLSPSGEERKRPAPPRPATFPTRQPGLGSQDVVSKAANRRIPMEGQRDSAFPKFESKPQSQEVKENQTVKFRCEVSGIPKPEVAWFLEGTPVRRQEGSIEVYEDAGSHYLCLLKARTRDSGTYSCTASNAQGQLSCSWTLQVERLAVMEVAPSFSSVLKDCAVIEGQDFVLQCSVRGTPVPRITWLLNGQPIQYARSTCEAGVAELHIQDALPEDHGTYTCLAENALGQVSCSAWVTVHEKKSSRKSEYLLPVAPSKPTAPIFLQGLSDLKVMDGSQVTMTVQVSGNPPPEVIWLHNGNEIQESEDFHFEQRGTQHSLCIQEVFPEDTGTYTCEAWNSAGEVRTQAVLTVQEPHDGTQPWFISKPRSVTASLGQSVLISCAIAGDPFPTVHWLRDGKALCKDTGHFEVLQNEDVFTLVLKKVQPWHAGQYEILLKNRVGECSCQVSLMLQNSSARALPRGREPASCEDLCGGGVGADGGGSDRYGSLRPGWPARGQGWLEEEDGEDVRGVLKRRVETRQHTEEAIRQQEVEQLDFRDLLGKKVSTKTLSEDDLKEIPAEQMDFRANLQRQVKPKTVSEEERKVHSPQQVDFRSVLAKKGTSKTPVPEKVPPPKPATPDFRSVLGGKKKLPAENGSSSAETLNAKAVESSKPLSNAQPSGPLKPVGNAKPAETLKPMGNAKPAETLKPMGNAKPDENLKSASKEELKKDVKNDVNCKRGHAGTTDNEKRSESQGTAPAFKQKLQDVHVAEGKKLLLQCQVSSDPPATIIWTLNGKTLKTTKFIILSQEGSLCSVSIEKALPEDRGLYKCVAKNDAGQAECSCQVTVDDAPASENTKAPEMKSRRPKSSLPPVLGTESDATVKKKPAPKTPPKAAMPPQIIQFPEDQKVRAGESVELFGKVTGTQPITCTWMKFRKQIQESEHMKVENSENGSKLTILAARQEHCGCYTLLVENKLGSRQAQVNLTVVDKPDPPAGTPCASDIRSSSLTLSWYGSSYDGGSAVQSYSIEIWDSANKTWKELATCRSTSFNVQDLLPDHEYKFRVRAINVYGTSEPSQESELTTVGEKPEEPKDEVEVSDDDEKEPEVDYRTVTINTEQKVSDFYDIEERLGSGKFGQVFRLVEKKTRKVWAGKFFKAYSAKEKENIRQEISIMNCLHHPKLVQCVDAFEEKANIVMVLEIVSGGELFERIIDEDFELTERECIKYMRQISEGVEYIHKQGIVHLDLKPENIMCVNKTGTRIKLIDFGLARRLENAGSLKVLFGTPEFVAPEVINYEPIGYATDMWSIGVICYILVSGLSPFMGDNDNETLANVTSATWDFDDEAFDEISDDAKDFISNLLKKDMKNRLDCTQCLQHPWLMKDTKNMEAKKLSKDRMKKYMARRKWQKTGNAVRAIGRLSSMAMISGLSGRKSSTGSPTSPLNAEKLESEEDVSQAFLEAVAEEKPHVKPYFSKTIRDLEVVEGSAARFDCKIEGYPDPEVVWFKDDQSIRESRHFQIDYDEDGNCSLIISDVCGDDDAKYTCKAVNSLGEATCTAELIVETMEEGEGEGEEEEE", "experiment": "Inhibition of MYLK assessed as residual activity at 10 uM relative to control"}, "[23]": {"target": "Serine/threonine-protein kinase 3 (Homo sapiens) (UniProt Q13188)", "experiment": "Inhibition of MST2 assessed as residual activity at 10 uM relative to control"}, "[24]": {"target": "Leucine-rich repeat serine/threonine-protein kinase 2 (Homo sapiens) (UniProt Q5S007)", "conditions": "0.01 to 1 uM"}, "[25]": {"tested_on": "Leucine-rich repeat serine/threonine-protein kinase 2 (Homo sapiens), Q5S007 [A2016T]", "conditions": "HEK293, 1 to 3 uM"}}, "note": "The source made the active and inactive calls. No cut-off for these calls is given here."}
{"smiles": "O=C(Nc1cccnc1)c1cc(-c2ccnc(F)c2)ccc1OCc1ccccc1", "values": [{"measurement": "Activity", "setting": "[1]", "value": 79, "unit": "%"}, {"measurement": "Activity", "setting": "[2]", "value": 60, "unit": "%"}, {"measurement": "Activity", "setting": "[3]", "value": 109, "unit": "%"}, {"measurement": "Activity", "setting": "[4]", "value": 44, "unit": "%"}, {"measurement": "Activity", "setting": "[5]", "value": 107, "unit": "%"}, {"measurement": "Activity", "setting": "[6]", "value": 52, "unit": "%"}, {"measurement": "Activity", "setting": "[7]", "value": 64, "unit": "%"}, {"measurement": "Activity", "setting": "[8]", "value": 77, "unit": "%"}, {"measurement": "Activity", "setting": "[9]", "value": 41, "unit": "%"}, {"measurement": "Activity", "setting": "[10]", "value": 74, "unit": "%"}, {"measurement": "Activity", "setting": "[11]", "value": 41, "unit": "%"}, {"measurement": "Activity", "setting": "[12]", "value": 69, "unit": "%"}, {"measurement": "Activity", "setting": "[13]", "value": 75, "unit": "%"}, {"measurement": "inhibition", "setting": "[14]", "value": "inactive"}, {"measurement": "Activity", "setting": "[15]", "value": 101, "unit": "%"}, {"measurement": "Activity", "setting": "[16]", "value": 107, "unit": "%"}, {"measurement": "Activity", "setting": "[17]", "value": 106, "unit": "%"}, {"measurement": "Activity", "setting": "[18]", "value": 57, "unit": "%"}, {"measurement": "F", "setting": "[19]", "value": 12.2, "unit": "%"}, {"measurement": "Activity", "setting": "[20]", "value": 69, "unit": "%"}, {"measurement": "Activity", "setting": "[21]", "value": 80, "unit": "%"}, {"measurement": "Activity", "setting": "[22]", "value": 27, "unit": "%"}, {"measurement": "Activity", "setting": "[23]", "value": 23, "unit": "%"}, {"measurement": "inhibition", "setting": "[24]", "value": "Active"}, {"measurement": "inhibition", "setting": "[25]", "value": "Active"}]}
